Myeloid diff MLP = compounds promoting myeloid differentiation. calls only at 10 µM. AID 624256. 360,000 tested, 1% active. ER-HoxA9 myeloid progenitors, lysozyme-GFP differentiation, flow cytometry;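 active = normalized GFP-positive differentiation at or above the plate's own cutoff, the solvent-only control mean plus 3 SD; inconclusive = no clear call, values can overlap the other calls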;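 also: cells exposed to compound for four days before flow analysis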
MC4R antag cAMP = blocks human MC4R cAMP signaling | P32245 | MC4R-expressing cells, MTII-stimulated cAMP, LANCE TR-FRET | inhibition, % at 6.5 µM | 360,000 tested, 0.48% active | AID 540295;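 active = inhibition above its plate's cutoff, the mean of tested wells on that plate plus 3 SD, cut at about 29% in these data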
Target sequence (P32245 whole entry, looked up): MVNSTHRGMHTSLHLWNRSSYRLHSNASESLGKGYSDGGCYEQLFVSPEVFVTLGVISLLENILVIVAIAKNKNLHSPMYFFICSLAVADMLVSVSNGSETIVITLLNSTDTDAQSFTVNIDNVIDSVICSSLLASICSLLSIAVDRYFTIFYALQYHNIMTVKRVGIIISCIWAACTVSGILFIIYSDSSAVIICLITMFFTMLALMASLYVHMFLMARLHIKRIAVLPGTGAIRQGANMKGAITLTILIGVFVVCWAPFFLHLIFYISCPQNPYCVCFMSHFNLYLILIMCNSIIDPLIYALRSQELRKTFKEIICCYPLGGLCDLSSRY
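system = U2OS cells with stable human MC4R expression | also added = Melanotan II challenge after compound preincubation | dosing = one concentration, 6.5 µM nominal | incubation = compound 30 min, challenge 1 h, detection 1 h | measured by = TR-FRET with Eu-cAMP and labeled anti-cAMP, 671 nm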
Granule exo inh = lytic granule exocytosis inhibition. inhibition, % at 10 µM. TALL-104 LAMP-1 surface exposure, flow cytometry; cells stimulated with thapsigargin and PMA. 360,000 tested, 0.66% active;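 active = inhibition above about 55%, limit read from the data; inconclusive = no clear call, values can overlap the other calls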
EBI2 block = antagonists of human EBI2 receptor. P32249. EBI2 beta-arrestin recruitment, luminescence, 7a,25-OHC stimulated. inhibition, % at 5 µM. 360,000 tested, 0.81% active; in the data active = inhibition above about 38%;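 also: enzyme fragment complementation signal reports receptor beta-arrestin coupling in cells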
MC4R barr agon = human MC4R agonism via beta-arrestin; activation, % at 8.9 µM; 360,000 tested, 0.98% active; U2OS MC4R beta-arrestin complementation, luminescence; percent of melanotan II response, DMSO zero; P32245;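 active = activation above a per-plate cutoff, the mean activation of sample wells on that plate plus 3 SD, cut at about 8% in these data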
MC4R barr ag = human MC4R beta-arrestin agonism confirmation; shares compounds with MC4R barr agon; U2OS MC4R beta-arrestin recruitment, luminescence; scaled DMSO 0%, Melanotan II 100%; activation, % at 8.9 µM; 2,400 tested, 31% active;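 active = mean activation across replicates above the hit cutoff set in the earlier primary screen, cut at about 8% in these data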
MOR-DOR barr ag = counter-screen for MC4R agonists: agonists of mu-delta opioid heterodimer | activation, % at 9.2 µM | 2,400 tested, 5.8% active | shares compounds with MC4R barr agon | U2OS PathHunter beta-arrestin, beta-gal luminescence; percent of deltorphin B response, DMSO zero;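 active = mean activation across replicates exceeds the hit threshold derived in the earlier primary screen, cut at about 18% in these data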
Numbers stand for hits; . = inactive; ? = inconclusive; / = no result shown. Rows were chosen to be rich in hits. Some 3.7% of all compounds tested hit in one or more screens of this group.

SMILES	Myeloid diff MLP	MC4R antag cAMP	Granule exo inh	EBI2 block	MC4R barr agon	MC4R barr ag	MOR-DOR barr ag
Cc1onc(-c2ccccc2Cl)c1C(=O)Nc1cccc(S(=O)(=O)NC2=NCCC2)c1	.	.	.	.	.	/	/
CC(=O)c1nn(-c2cccc(Br)c2)cc1C(=O)c1ccco1	.	.	.	.	.	/	/
CCCCCCCCCn1c2c(c(=N)c3c1CCC3)CCCC2	?	.	.	.	13.4	.	.
COc1ccccc1CCNC(=O)c1cccc(S(=O)(=O)N2CCc3ccccc3C2)c1	.	.	.	.	.	/	/
Cc1ccc(NC(=O)CSc2nc(-c3ccco3)cc(C(F)(F)F)n2)cc1C	?	.	.	.	24	.	.
Cc1ccc(-n2nc3c(N4CCC(C(=O)NCCc5cccs5)CC4)nnc(C)c3c2C)cc1	/	.	.	.	15	12	.
C[C@@H]1CN([C@H](C)CO)C(=O)Cc2cc(NC(=O)Nc3ccccc3)ccc2O[C@@H]1CN(C)Cc1ccc2c(c1)OCO2	.	.	.	.	.	/	/
CCN(Cc1ccncc1)Cc1nc(CC2CC2)no1	/	.	.	.	.	/	/
CCCCn1nnnc1C(c1cc2ccccc2o1)N1CCCC1 (centres undefined)	.	/	.	.	/	/	/
Cc1c(Cl)cccc1-n1c(SCC(=O)N2CCC(C(=O)O)CC2)nnc1-c1ccncc1	.	.	.	.	.	/	/
Cc1ccc(CSc2ccc(S(=O)(=O)N3CCOCC3)cn2)cc1	.	.	.	.	.	/	/
COC[C@H]1CCCN1c1ccc2c(c1)O[C@@H](COCc1ccccc1)CN([C@H](C)c1ccccc1)S2(=O)=O	.	/	.	.	/	/	/
CCCC1=[N+](CC(C)=O)CCn2c(C)ccc21	.	.	.	.	.	/	/
Cc1cccc(C2N=C(N)Nc3nc4ccccc4n32)c1 (centres undefined)	.	.	.	.	.	/	/
CCCCCCCCNC(=O)c1cccnc1SCC(=O)Nc1ccccc1OC	.	.	.	.	15	.	.
Cc1ccc(C(=O)Nc2oc(-c3ccccc3)cc2C#N)cc1	.	.	.	.	12.4	.	.
CCCCNS(=O)(=O)c1ccc(NS(=O)(=O)c2c(C)cc(C)cc2C)cc1	.	.	.	.	12	.	.
Cc1ccc(C)c(S(=O)(=O)N2CCN(C(=O)CCc3c[nH]c4ccccc34)CC2)c1	.	.	.	.	.	/	/
COc1ccc(OC)c2sc(NC(=O)CCSc3ccccc3)nc12	.	.	.	.	11.0	.	.
COc1ccc(C(=O)COC(=O)c2c(-c3ccccc3)noc2C)c(OC)c1	.	.	.	.	13.8	.	.
COC(=O)C1(C(=O)OC)c2cc3c(cc2CN(S(=O)(=O)c2ccc(C)cc2)C1CC(C)=O)OCO3 (centres undefined)	.	/	.	.	/	/	/
CCOCC(=O)Nc1c(C(=O)Nc2ccc(OC)cc2OC)oc2ccccc12	.	.	.	.	12.8	9.9	.
Cc1ccc(-n2c(SCC(=O)N(C)C3CCS(=O)(=O)C3)nc3ccccc3c2=O)c(C)c1 (centres undefined)	.	.	.	.	.	/	/
O=C1C2C3C=CC(CNS(=O)(=O)c4ccccc4[N+](=O)[O-])(O3)C2C(=O)N1c1ccccc1 (centres undefined)	.	.	.	.	.	/	/
CC(=O)c1cccc(NC(=O)c2noc3c2CCc2ccccc2-3)c1	.	.	.	.	16.4	9.7	.
SMILES	Myeloid diff MLP	MC4R antag cAMP	Granule exo inh	EBI2 block	MC4R barr agon	MC4R barr ag	MOR-DOR barr ag
O=C(/C=C/c1cccc([N+](=O)[O-])c1)N1CCN(c2ccccn2)CC1	.	.	.	.	.	/	/
O=C(CCCn1c(SCC(=O)c2ccc(Cl)cc2)nc2ccccc2c1=O)NCc1ccco1	.	.	.	.	19	.	29
Cc1cc(NC(=O)CCCOc2ccc(Cl)cc2Cl)no1	.	.	.	.	17.5	.	.
O=C(CCCCCn1c(=S)[nH]c2ccc(N3CCOCC3)cc2c1=O)NCCc1ccccc1	.	.	.	.	18	.	18
Cc1cc2nc(NCCCO)n(CC(=O)c3cc(C(C)(C)C)c(O)c(C(C)(C)C)c3)c2cc1C	.	.	.	.	13.2	.	.
O=C(c1ccccc1)N1N=C(c2ccccc2)CC1c1ccccc1O (centres undefined)	.	.	.	.	17	11	.
CCOc1ccc(CNC(=O)CN2C(=O)C(c3ccccc3)Oc3cccnc32)cc1 (centres undefined)	.	.	.	.	.	/	/
Cc1ccc2nc(SCC(=O)Nc3ccccc3N3CCOCC3)c(C#N)cc2c1	?	.	.	.	.	/	/
Oc1ccccc1-c1nc(NCc2ccco2)c2ccccc2n1	.	.	.	.	13	.	.
COC(=O)c1cc(OC)c(OC)cc1NC(=O)Nc1ccc(OC)cc1	.	.	.	.	14	.	.
Cc1ccsc1/C=N/Nc1nc2ccccc2s1	.	.	.	.	9.9	.	.
CC(c1ccccc1)c1nnc(NC(=O)Nc2ccccc2F)s1 (centres undefined)	.	.	.	.	10.3	.	.
COc1ccc(-c2n[nH]c3c2CN(C(=O)c2ccccc2)CC3)cc1	.	.	.	.	.	/	/
COc1ccc(-c2nn(-c3ccccc3)cc2/C=N/NC(=O)c2ccc(Br)o2)cc1	.	.	.	.	.	/	/
CC(=O)c1nn(-c2ccccc2)cc1C(=O)c1cccc(Br)c1	.	.	.	.	9.8	12	.
COc1ccc2nc(NC(=O)c3ccc(F)cc3)sc2c1	.	.	.	.	13.2	.	.
Cc1cccc(NC(=O)c2cc(NC(=O)C3CCCCC3C(=O)O)ccc2Cl)n1 (centres undefined)	.	.	.	.	.	/	/
COc1ccc(-c2nc(-c3ccc(Br)o3)no2)cc1	.	.	.	.	13	.	.
COc1ccc(CCNC(=O)COc2ccc(-c3ccc(C#N)cc3)cc2)cc1	.	.	.	.	18.7	.	27.8
CSc1ccccc1NC(=O)c1cc(-c2cccs2)on1	.	.	.	.	9.8	.	.
COc1ccccc1CC(=O)Nc1ccc(-c2noc(COc3ccc(Cl)c(C)c3)n2)cc1	.	.	.	.	10	.	.
CC(OC(=O)C1CCC1)C(=O)Nc1cc(Cl)cc(Cl)c1 (centres undefined)	.	.	.	.	.	/	/
COc1ccc(C(c2nnnn2C2CCCC2)N2CCC(C)CC2)c(OC)c1 (centres undefined)	.	.	.	.	.	/	/
CCC(CC)C(=O)c1c[nH]c(C(=O)N2CCN(c3ccc(OC)cc3)CC2)c1	.	.	.	.	.	/	/
Cc1ccc(S(=O)(=O)N2CCSC2)cc1C	.	.	.	.	.	/	/
